A word on the IC50: it is the concentration at which inhibition is half-maximal.

Data on four compounds can be found in ChEMBL document CHEMBL2417527, “Prenylated and geranylated flavonoids increase production of reactive oxygen species in mouse macrophages but inhibit the inflammatory response” (J Nat Prod, 2013).

The source made the active and inactive calls. No cut-off for these calls is given here.

Test [1] deals with J774.A1. The experiment in a line: Induction of ROS production in mouse J774A1 cells at 1.25 uM after 24 hrs by flow cytometry relative to control. Background: In flow cytometry, cells or beads pass a laser one at a time.
Test [2] deals with J774.A1. The experiment in a line: Induction of ROS production in LPS-stimulated mouse J774A1 cells at 1.25 uM after 30 mins by flow cytometry relative to control. The format is functional.
A short description of test [3]: Antioxidant activity assessed as hypochlorous acid scavenging activity by fluorescence assay. The format is functional. Summed up:
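Oxidation of dihydrorhodamine 123 to rhodamine was followed. Final concentrations were 100 mM phosphate buffer (pH 7.4), compound in methanol at 0.625–100 μM, 5 μM DHR and 5 μM HClO. Fluorescence (ex 485, em 528 nm) was read at 37 °C immediately after mixing. Five independent experiments were run, each in triplicate.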

Test [4] has as its system J774.A1. The experiment in a line: Induction of ROS production in mouse J774A1 cells at 1.25 uM after 30 mins by flow cytometry relative to control. The class given is functional. Summed up:
(§1)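 Cells were grown to 80–90% confluence and switched to serum-free DMEM. They were loaded with 10 μM DCFH2-DA for 1 h, and compound (0.25 or 1.25 μM, 0.1% DMSO) was added for the final 30 min. Cells were washed, scraped off in PBS/lidocaine, and DCF was measured by flow cytometry (ex 488/em 525 nm). Results were compared with vehicle-treated cells; mean ± SE of four experiments.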

Test [5] in a line: Antioxidant activity assessed as NADH/phenazine methosulfate generated superoxide anion scavenging after 2 mins by NBT reduction assay. The class given is functional. The procedure, abridged:
(§2)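 Superoxide was generated by NADH/PMS. Final concentrations were 19 mM phosphate buffer (pH 7.4), compound in DMSO at 12.5–1000 μM, 166 μM NADH, 43.3 μM NBT and 2.7 μM PMS. NBT reduction to diformazan was read as absorbance at 560 nm after 2 min of mixing at room temperature. Five independent experiments were run, each in triplicate.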

The subject of test [6] is J774.A1. The test can be described thus: Reduction of LPS-induced COX2 expression in mouse J774A1 cells at 1.25 uM pretreated 1 hr before LPS challenge measured after 24 hrs. The class given is functional, cell-based. Summed up: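 Macrophages were pretreated with 1.25 μM compound for 1 h, then stimulated with 1 μg/mL LPS for 24 h. Lysates (40 μg protein) were run on 12% gels and blotted to PVDF. COX-2 was detected with antibody at 1:500 and normalized to β-actin by densitometry. Four independent experiments.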

The nature of test [7]: Antioxidant activity assessed as hydrogen peroxide radical scavenging activity by chemiluminescence method. The format is functional. The procedure, abridged:
(§3)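 Lucigenin chemiluminescence was used. Each reaction contained 50 mM Tris-HCl (pH 7.4), compound in DMSO at 125–1000 μM, 800 μM lucigenin and 1% (v/v) H2O2. Luminescence was read at 37 °C immediately after mixing. Five independent experiments were run, each in triplicate.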

Test [8] deals with J774.A1. The experiment in a line: Induction of ROS production in LPS-stimulated mouse J774A1 cells at 0.25 to 1.25 uM after 24 hrs by flow cytometry. The format is functional, cell-based. Summed up: (§4)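 Macrophages in serum-free DMEM were pretreated with compound (0.25 or 1.25 μM) for 1 h. E. coli 0111:B4 LPS (1 μg/mL) was then added for 24 h, with DCFH2-DA added 30 min before the end. DCF fluorescence was measured by flow cytometry (ex 488/em 525 nm). Results were compared with cells given vehicle plus LPS.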

For test [9], the system named is J774.A1. The experiment in a line: Induction of ROS production in mouse J774A1 cells at 0.25 uM after 30 mins by flow cytometry relative to control. The class given is functional. Summed up: as §1
Test [10] concerns J774.A1. The test can be described thus: Effect on ROS production in LPS-stimulated mouse J774A1 cells at 0.25 to 1.25 uM after 30 mins by flow cytometry. The class given is functional, cell-based.
In test [11] the test system is J774.A1. The test can be described thus: Induction of ROS production in mouse J774A1 cells at 0.25 to 1.25 uM after 30 mins by flow cytometry relative to control. The class given is functional. Summed up: as §1
The nature of test [12]: Antioxidant activity assessed as hydrogen peroxide radical scavenging activity at 1 mM by chemiluminescence method. The class given is functional. The procedure, abridged:
as §3

The nature of test [13]: Antioxidant activity assessed as NADH/phenazine methosulfate generated superoxide anion scavenging at 1 mM after 2 mins by NBT reduction assay. The format is functional. Summed up:
as §2

Test [14] has as its system J774.A1. The experiment in a line: Reduction of ROS production in LPS-stimulated mouse J774A1 cells at 0.25 to 1.25 uM after 24 hrs by flow cytometry. The format is functional, cell-based. Summed up: as §4
In test [15] the test system is J774.A1. The test can be described thus: Reduction of ROS production in LPS-stimulated mouse J774A1 cells at 0.25 to 1.25 uM after 30 mins by flow cytometry. The class given is functional, cell-based.

In the case of `CC(C)=CCc1c(-c2ccc(O)cc2O)oc2cc3c(c(O)c2c1=O)C=CC(C)(C)O3` [CUDRAFLAVONE B], the “fold change (FC)” value was found to be 2 in the test with J774.A1 [1], 1.71 with J774.A1 [2], 3.12 with J774.A1 [4] and 2.13 in the test with J774.A1 [9]. Further, the IC50 in test [3] stood at 1.8 µM; in test [5] it was 219 µM; in test [7], 641 µM. For the same compound, in the test with J774.A1 [6], the outcome was inactive. Also, in the test with J774.A1 [8], the result was Active.

`CC(C)=CCC/C(C)=C/Cc1c(O)cc2c(c1O)C(=O)C[C@@H](c1ccc(O)c(O)c1)O2` [NYMPHAEOL A]: the fold change (FC) came out at 0.79 with J774.A1 [1] and 0.95 in the test with J774.A1 [11]. In the test on J774.A1 [10], the result was inactive. Further, the results for the IC50 in test [3], in test [5] and in test [7] were 2.3 µM, 41.2 µM and 554 µM, respectively. In addition, the result in the test on J774.A1 [6] was Active.

Turning to `CC(C)=CCc1c2c(c3occ(-c4ccc(O)cc4)c(=O)c3c1O)C=CC(C)(C)O2` [OSAJIN], the “fold change (FC)” value in the test on J774.A1 [2] was 1.59; in the test on J774.A1 [11], 0.95. Also, the IC50 was 31 µM in test [3], more than 1000 µM in test [5] and more than 1000 µM in [7]. In addition, the Activity in test [12] was 17%; in [13], 39%. The outcome in the test with J774.A1 [8] was Active.

Consider `CC(C)=CCc1c2c(c3occ(-c4ccc(O)c(O)c4)c(=O)c3c1O)C=CC(C)(C)O2` [POMIFERIN], for which the IC50 in test [3] came out at 9.1 µM; in test [5] it was 73.3 µM; in test [7], 899 µM. Further, the outcome with J774.A1 [14] and in the test with J774.A1 [15] was Active. The “fold change (FC)” value in the test with J774.A1 [11] is 0.95.
